Calls of active or inactive are those of the source. The rule behind the calls is not given here.
Key:
Assay type in all cases: functional, cell-based
LoVo [1] = assay: Cytotoxicity against human wild type LoVo cells after 48 hrs by MTS assay
How it was run: (§1)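 LoVo WT human colon adenocarcinoma cells grown in D-MEM F12 with 10% FBS, penicillin/streptomycin, 37 °C, 5% CO2. Seeded 1 × 10^4 cells/well, medium replaced after 1 day with exposure medium containing test agents (0.1–300 µM; DMSO 0.3% or less). After 1–3 day exposure, MTS/PMS added for 2 h at 37 °C; formazan absorbance read at 490 nm. Viability expressed relative to DMSO-only controls.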

LoVo [2] = assay: Cytotoxicity against human wild type LoVo cells after 24 hrs by MTS assay; how it was run: as §1
LoVo [3] = assay: Induction of apoptosis in human wild type LoVo cells assessed as increase in hyplodiploid cells after 24 hrs by flow cytometry
How it was run: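 Apoptosis measured in LoVo WT cells after 24 h exposure as the percentage of hypodiploid cells (loss of fragmented DNA), determined by flow cytometry.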

LoVo [4] = assay: Cytotoxicity against human wild type LoVo cells at 100 uM after 24 hrs by MTS assay; how it was run: as §1

Row | SMILES | IC50 (LoVo [1]) [µM] | IC50 (LoVo [2]) [µM] | Activity (LoVo [3]) | Activity (LoVo [4])
1 | CC1(C)CCc2c(ccc3cc(O)ccc23)O1 | 27.4 | 34.5 | Active | 
2 | CC1(C)CCc2cc(CCO)ccc2O1 |  |  |  | inactive
3 | CC1(C)CCc2c(ccc3c4c(ccc23)OC(C)(C)CC4)O1 | 395 | 258 | inactive | 
4 | Oc1ccc2cc(O)ccc2c1 |  |  | inactive | 

Source: ChEMBL document CHEMBL1153481, “Chromane derivatives of small aromatic molecules: Chemoenzymatic synthesis and growth inhibitory activity on human tumor cell line LoVo WT” (Bioorg Med Chem, 2009)
